This is an account of results in PMC4709821 (ACS Infectious Diseases, 2015).

Series [1] deals with C. neoformans. Particulars: cited from earlier work.
Series [2] concerns protein kinase C 1 (Pkc1). In words: Cellular protein kinase C activity. In kind it is biochemical, C. neoformans. The conditions noted are these: cell lysates. The essentials:
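Cells were grown overnight in YPD at 30 °C, washed three times in DPBS, adjusted to 1 × 10^7 cells/mL and lysed with glass beads in kit extraction buffer. Equal total protein plus a dilution series of test compound went into each reaction with a fluorescent Pkc1-specific substrate for 30 min. Products were separated on agarose gel, quantified by densitometry and expressed as % of DMSO reactions. Staurosporine served as reference inhibitor.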

Another series has as its system HEK293 cells. In words: Mammalian cell cytotoxicity. In kind it is cell-based, human. Particulars: higher concentrations not tested.
A further series deals with C. neoformans mpk1Δ. In words: MIC against the congenic mpk1Δ strain. In kind it is cell-based, Cryptococcus neoformans. Particulars: 30 °C. The essentials: (§1)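 MIC was determined by the CLSI-approved method, read at a 72 h end point. Congenic CM108 and mpk1Δ strains came from the Fungal Genetics Stock Center. CM108 was tested at 30 and 37 °C and mpk1Δ at 30 °C.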
Series [3] relates to C. neoformans. In words: Alamar blue viability assay with and without 1 M sorbitol. In kind it is cell-based, Cryptococcus neoformans. The gist of the method: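 C. neoformans was grown overnight in YPD at 30 °C and seeded at 1.5 × 10^4 cells/mL into a dilution series of test compound, in synthetic complete medium with or without 1 M sorbitol. Plates ran 24 h at 37 °C, then Alamar blue (1:10) was added for 2 h at 37 °C. Fluorescence (Ex 544/Em 590) was compared to DMSO wells, and IC50 was obtained by curve fitting.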
(In general: The colour change of resazurin is a common sign of viable cells or microbes.)

The nature of series [4]: Stability in human plasma. In kind it is in vitro ADME. The conditions noted are these: after 5 h of incubation.
Series [5] relates to C. neoformans strain CM108. The series is described as follows: MIC at 30 and 37 °C with strain CM108. In kind it is cell-based. The conditions noted are these: Cryptococcus neoformans. The essentials:
as §1

A short description of series [6]: Stability in mouse plasma. In kind it is in vitro ADME. Particulars: after 5 h of incubation.
The test system of another series is C. neoformans H99 cells. In words: Checkerboard assay of interaction with caspofungin. In kind it is cell-based, Cryptococcus neoformans.
The test system of another series is Mpk1 phosphorylation. In words: Western blot of Mpk1 phosphorylation in C. neoformans. In kind it is cell-based. Particulars: exponential phase cells, MPK1-FLAG strain.
Series [7] deals with Rlm1-lacZ reporter of CWIP activity. The series is described as follows: Rlm1-lacZ cell wall integrity pathway. In kind it is cell-based, S. cerevisiae. The conditions noted are these: exposure of cells harboring the reporter plasmid. The essentials: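 S. cerevisiae CRY2 (W303 background) carried a plasmid with lacZ driven by two consensus Rlm1 binding sites. Cells were grown overnight in SC lacking uracil at 30 °C, diluted to 0.1 OD600 in YPD and grown to 0.4. They were dispensed at 0.05 OD600, and test compound was pinned in. Plates stood 4 h at room temperature before Gal-Screen luminescence read-out against solvent wells. Values are the mean of three replicates.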

Values after ≈ are worked out from the molar mass of the structure shown.

As for `CCN(CC)CCOc1ccc(C(=C(Cl)c2ccccc2)c2ccccc2)cc1` [clomiphene], the “AK signal / cell lysis” value with C. neoformans [1] (positive control of the screen) is on record as “strong AK signal”.

For the compound `OC(Cn1cncn1)(Cn1cncn1)c1ccc(F)cc1F` [fluconazole], the “AK activity compared to solvent controls” value with C. neoformans [1] is recorded as “no increase”.

On to `CN[C@@H]1C[C@H]2O[C@@](C)([C@@H]1OC)n1c3ccccc3c3c4c(c5c6ccccc6n2c5c31)C(=O)NC4` [staurosporine, reference compound], for which the “reduction in Pkc1 activity” value in series [2] (data not shown) is reported as 25%.

Take `Cc1ccc(C(C)C)c(OCCn2c(S)nc3ccccc32)c1` [Compound 1, 1-(2-(2-isopropyl-5-methylphenoxy)ethyl)-1H-benzo[d]imidazole-2(3H)-thione]: the “concentration up to which nontoxic” value in the series with HEK293 cells is at least 80 µM. In the series with C. neoformans mpk1Δ, the “activity against strain from which MPK1 has been deleted” value is given as “active”. The “sorbitol suppression of anticryptococcal activity” value with C. neoformans [3] is listed as “sorbitol-suppressable”. Besides, the “remaining intact in plasma” value in [4] and in series [6] was 100% in each case. Also, the “protein kinase C activity as percentage of DMSO-treated samples” value in [2] (concentrations as high as 10-fold above its MIC) came to 91 ± 3%. Moreover, the MIC (in general, the lowest concentration found to suppress growth) in [5] (CM108, 30 °C) is 16 µg/mL (≈ 49 µM); in series [5] (CM108, 37 °C) it was 8 µg/mL (≈ 24.5 µM). In addition, in the series with C. neoformans H99 cells (combination of 1 with caspofungin, 1 at 2-fold below its MIC), the “fractional inhibitory concentration index (FICI)” value is 0.625. Further, the “reduction of the concentration of caspofungin needed to inhibit C. neoformans” value in the series with C. neoformans H99 cells (subinhibitory concentrations of 1) is reported as 8 fold.

Consider `O=S(=O)(O)c1cc(Nc2nc(Nc3ccccc3)nc(N(CCO)CCO)n2)ccc1/C=C/c1ccc(Nc2nc(Nc3ccccc3)nc(N(CCO)CCO)n2)cc1S(=O)(=O)O` [Calcofluor white], for which the “Mpk1 phosphorylation caused by the agent alone” value in the series with Mpk1 phosphorylation is reported as “induced phosphorylation of Mpk1”. For the same compound, the “increase in β-galactosidase activity” value in [7] worked out at 5 fold.
